Experimental data as given in publication PMC12125705 (Journal of medicinal chemistry, 2017).

Key:
Test in all cases: MIC by microbroth dilution
Settings in all cases: 24 h, 37 °C
[1] = test system: A. baumanni 19606; type: cell-based, Acinetobacter baumanni
Summary of the method: (§1)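 CLSI microbroth dilution in Mueller-Hinton broth. Strains were grown at 37 °C with shaking to log phase, pelleted, and resuspended in 0.85% saline to OD625 0.1. Final inoculum 5 × 10^5 CFU/mL in 96-well plates, tested in triplicate, incubated 24 h at 37 °C. Growth was read as OD at 625 nm.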

[2] = test system: C. freundii 4747CFAA; type: cell-based, Citrobacter freundii
Summary of the method: as §1

[3] = test system: S. epidermidis 12384; type: cell-based, Staphylococcus epidermidis
Summary of the method: as §1

[4] = test system: K. pneumoniae NR15410; type: cell-based, Klebsiella pneumoniae
Summary of the method: as §1

[5] = test system: S. aureus 33591; type: cell-based, Staphylococcus aureus
[6] = test system: E. cloacae 13047; type: cell-based, Enterobacter cloacae
Summary of the method: as §1

[7] = test system: S. aureus 29213; type: cell-based, Staphylococcus aureus
[8] = test system: MRSA 33591; type: cell-based, Staphylococcus aureus
Summary of the method: as §1

[9] = test system: S. flexneri 2457NR517; type: cell-based, Shigella flexneri
[10] = test system: P. aeruginosa 27853; type: cell-based, Pseudomonas aeruginosa
[11] = test system: E. faecalis 29212; type: cell-based, Enterococcus faecalis
[12] = test system: E. faecium BM4105RF; type: cell-based, Enterococcus faecium
[13] = test system: MRSA A960649; type: cell-based, Staphylococcus aureus
Summary of the method: as §1

[14] = test system: E. coli 25922; type: cell-based, Escherichia coli
[15] = test system: E. coli K12; type: cell-based, Escherichia coli

Substance: 6-(4-Methylpiperazin-1-yl)-2-(4-(2-(4-(oct-7-ynyl)-1H-1,2,3-triazol-1-yl)ethoxy)phenyl)-1H-benzo[d]imidazole [Compound 22]
- MIC A. baumanni 19606 [1]: >32 µg/mL
- MIC C. freundii 4747CFAA [2]: >32 µg/mL
- MIC S. epidermidis 12384 [3]: >32 µg/mL
- MIC K. pneumoniae NR15410 [4]: >32 µg/mL
- MIC S. aureus 33591 [5]: 16 to 32 µg/mL
- MIC E. cloacae 13047 [6]: >32 µg/mL
- MIC S. aureus 29213 [7]: 16 to 32 µg/mL
- MIC MRSA 33591 [8]: >32 µg/mL
- MIC S. flexneri 2457NR517 [9]: >32 µg/mL
- MIC P. aeruginosa 27853 [10]: 16 µg/mL
- MIC E. faecalis 29212 [11]: 16 to 32 µg/mL
- MIC E. faecium BM4105RF [12]: >32 µg/mL
- MIC MRSA A960649 [13]: >32 µg/mL
- MIC E. coli 25922 [14]: 16 µg/mL
- MIC E. coli K12 [15]: 16 µg/mL
